Assays:
Format in all cases: functional
[1] = tested on: Mycobacterium tuberculosis; experiment: Antimycobacterial activity against Mycobacterium tuberculosis H37Rv ATCC 27294 incubated for 7 days by microplate Alamar Blue assay; settings: H37Rv ATCC 27294, 168 h
In short: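 Fluorescence read-out. MIC is the lowest concentration that reduces fluorescence by at least 90% relative to the mean of replicate bacterium-only controls. Isoniazid and rifampicin were included as reference drugs.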

Escherichia coli [2] = experiment: Antibacterial activity against Escherichia coli ATCC 25922 after 18 to 24 hrs by two-fold serial dilution method
In short: (§1)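 Twofold serial dilution in agar media against Gram-positive and Gram-negative strains. Plates incubated at 35 °C for 18–24 h. MIC read as the lowest compound concentration giving complete inhibition of bacterial growth.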

Escherichia coli [3] = experiment: Antibacterial activity against extended-spectrum beta-lactamase producing Escherichia coli 14-1 after 18 to 24 hrs by two-fold serial dilution method; in short: as §1
Escherichia coli [4] = experiment: Antibacterial activity against extended-spectrum beta-lactamase producing Escherichia coli 14-2 after 18 to 24 hrs by two-fold serial dilution method; in short: as §1
Escherichia coli [5] = experiment: Antibacterial activity against Escherichia coli 14-1 after 18 to 24 hrs by two-fold serial dilution method; in short: as §1
Escherichia coli [6] = experiment: Antibacterial activity against Escherichia coli 14-2 after 18 to 24 hrs by two-fold serial dilution method; in short: as §1
Klebsiella pneumoniae [7] = experiment: Antibacterial activity against extended-spectrum beta-lactamase producing Klebsiella pneumoniae 14-17 after 18 to 24 hrs by two-fold serial dilution method; in short: as §1
Klebsiella pneumoniae [8] = experiment: Antibacterial activity against extended-spectrum beta-lactamase producing Klebsiella pneumoniae 14-18 after 18 to 24 hrs by two-fold serial dilution method; in short: as §1
Klebsiella pneumoniae [9] = experiment: Antibacterial activity against extended-spectrum beta-lactamase producing Klebsiella pneumoniae 14-19 after 18 to 24 hrs by two-fold serial dilution method; in short: as §1
Klebsiella pneumoniae [10] = experiment: Antibacterial activity against Klebsiella pneumoniae 14-1 after 18 to 24 hrs by two-fold serial dilution method; in short: as §1
Klebsiella pneumoniae [11] = experiment: Antibacterial activity against Klebsiella pneumoniae 14-2 after 18 to 24 hrs by two-fold serial dilution method; in short: as §1
Klebsiella pneumoniae [12] = experiment: Antibacterial activity against Klebsiella pneumoniae 14-3 after 18 to 24 hrs by two-fold serial dilution method; in short: as §1
Klebsiella pneumoniae [13] = experiment: Antibacterial activity against Klebsiella pneumoniae 14-4 after 18 to 24 hrs by two-fold serial dilution method; in short: as §1
Pseudomonas aeruginosa [14] = experiment: Antibacterial activity against Pseudomonas aeruginosa ATCC 27853 after 18 to 24 hrs by two-fold serial dilution method; in short: as §1
Pseudomonas aeruginosa [15] = experiment: Antibacterial activity against Pseudomonas aeruginosa 14-9 after 18 to 24 hrs by two-fold serial dilution method; in short: as §1
Pseudomonas aeruginosa [16] = experiment: Antibacterial activity against Pseudomonas aeruginosa 14-14 after 18 to 24 hrs by two-fold serial dilution method; in short: as §1
Pseudomonas aeruginosa [17] = experiment: Antibacterial activity against Pseudomonas aeruginosa 14-15 after 18 to 24 hrs by two-fold serial dilution method; in short: as §1
Pseudomonas aeruginosa [18] = experiment: Antibacterial activity against Pseudomonas aeruginosa 14-16 after 18 to 24 hrs by two-fold serial dilution method; in short: as §1
Staphylococcus aureus [19] = experiment: Antibacterial activity against Staphylococcus aureus CMCC 26003 after 18 to 24 hrs by two-fold serial dilution method; in short: as §1
Staphylococcus aureus [20] = experiment: Antibacterial activity against methicillin-sensitive Staphylococcus aureus 14-1 after 18 to 24 hrs by two-fold serial dilution method; in short: as §1
Staphylococcus aureus [21] = experiment: Antibacterial activity against methicillin-sensitive Staphylococcus aureus 14-3 after 18 to 24 hrs by two-fold serial dilution method; in short: as §1
Staphylococcus aureus [22] = experiment: Antibacterial activity against methicillin-sensitive Staphylococcus aureus 14-4 after 18 to 24 hrs by two-fold serial dilution method; in short: as §1
Staphylococcus aureus [23] = experiment: Antibacterial activity against methicillin-resistant Staphylococcus aureus 14-4 after 18 to 24 hrs by two-fold serial dilution method
In short: (§2)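 Agar media, standard twofold serial dilution. MIC is the lowest concentration giving complete inhibition of bacterial growth after incubation at 35 °C for 18–24 h. Ciprofloxacin and levofloxacin were run as comparators.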

Staphylococcus aureus [24] = experiment: Antibacterial activity against methicillin-resistant Staphylococcus aureus 14-5 after 18 to 24 hrs by two-fold serial dilution method; in short: as §2
[25] = tested on: Staphylococcus epidermidis; experiment: Antibacterial activity against methicillin-sensitive Staphylococcus epidermidis 14-2 after 18 to 24 hrs by two-fold serial dilution method; in short: as §1
[26] = tested on: Staphylococcus epidermidis; experiment: Antibacterial activity against methicillin-resistant Staphylococcus epidermidis 14-21 after 18 to 24 hrs by two-fold serial dilution method; in short: as §2
[27] = tested on: Staphylococcus epidermidis; experiment: Antibacterial activity against methicillin-resistant Staphylococcus epidermidis 14-22 after 18 to 24 hrs by two-fold serial dilution method; in short: as §2
[28] = tested on: Staphylococcus epidermidis; experiment: Antibacterial activity against methicillin-resistant Staphylococcus epidermidis 14-37 after 18 to 24 hrs by two-fold serial dilution method; in short: as §2
[29] = tested on: Staphylococcus epidermidis; experiment: Antibacterial activity against methicillin-resistant Staphylococcus epidermidis 14-39 after 18 to 24 hrs by two-fold serial dilution method; in short: as §2
Streptococcus pneumoniae = experiment: Antibacterial activity against methicillin-resistant Streptococcus pneumoniae ATCC 19615 after 18 to 24 hrs by two-fold serial dilution method; in short: as §2
Enterococcus faecium [30] = experiment: Antibacterial activity against Enterococcus faecium 14-2 after 18 to 24 hrs by two-fold serial dilution method; in short: as §1
Enterococcus faecium [31] = experiment: Antibacterial activity against Enterococcus faecium 14-5 after 18 to 24 hrs by two-fold serial dilution method; in short: as §1
Enterococcus faecium [32] = experiment: Antibacterial activity against Enterococcus faecium 14-6 after 18 to 24 hrs by two-fold serial dilution method; in short: as §1
Enterococcus faecalis [33] = experiment: Antibacterial activity against Enterococcus faecalis 14-1 after 18 to 24 hrs by two-fold serial dilution method; in short: as §1
Enterococcus faecalis [34] = experiment: Antibacterial activity against Enterococcus faecalis 14-2 after 18 to 24 hrs by two-fold serial dilution method; in short: as §1
Staphylococcus aureus [35] = experiment: Potency index, ratio of ciprofloxacin MIC to compound MIC for methicillin-resistant Staphylococcus aureus 14-4
Staphylococcus aureus [36] = experiment: Potency index, ratio of ciprofloxacin MIC to compound MIC for methicillin-resistant Staphylococcus aureus 14-5
[37] = tested on: Staphylococcus epidermidis; experiment: Potency index, ratio of ciprofloxacin MIC to compound MIC for methicillin-resistant Staphylococcus epidermidis 14-21
[38] = tested on: Staphylococcus epidermidis; experiment: Potency index, ratio of ciprofloxacin MIC to compound MIC for methicillin-resistant Staphylococcus epidermidis 14-22
[39] = tested on: Staphylococcus epidermidis; experiment: Potency index, ratio of ciprofloxacin MIC to compound MIC for methicillin-resistant Staphylococcus epidermidis 14-37
[40] = tested on: Staphylococcus epidermidis; experiment: Potency index, ratio of ciprofloxacin MIC to compound MIC for methicillin-resistant Staphylococcus epidermidis 14-39
Enterococcus faecium [41] = experiment: Potency index, ratio of ciprofloxacin MIC to compound MIC for Enterococcus faecium 14-2
Enterococcus faecium [42] = experiment: Potency index, ratio of ciprofloxacin MIC to compound MIC for Enterococcus faecium 14-5
Enterococcus faecium [43] = experiment: Potency index, ratio of ciprofloxacin MIC to compound MIC for Enterococcus faecium 14-6
Enterococcus faecalis [44] = experiment: Potency index, ratio of ciprofloxacin MIC to compound MIC for Enterococcus faecalis 14-1
Enterococcus faecalis [45] = experiment: Potency index, ratio of ciprofloxacin MIC to compound MIC for Enterococcus faecalis 14-2
Staphylococcus aureus [46] = experiment: Potency index, ratio of levofloxacin MIC to compound MIC for methicillin-resistant Staphylococcus aureus 14-4
Staphylococcus aureus [47] = experiment: Potency index, ratio of levofloxacin MIC to compound MIC for methicillin-resistant Staphylococcus aureus 14-5
[48] = tested on: Staphylococcus epidermidis; experiment: Potency index, ratio of levofloxacin MIC to compound MIC for methicillin-resistant Staphylococcus epidermidis 14-21
[49] = tested on: Staphylococcus epidermidis; experiment: Potency index, ratio of levofloxacin MIC to compound MIC for methicillin-resistant Staphylococcus epidermidis 14-22
[50] = tested on: Staphylococcus epidermidis; experiment: Potency index, ratio of levofloxacin MIC to compound MIC for methicillin-resistant Staphylococcus epidermidis 14-37
[51] = tested on: Staphylococcus epidermidis; experiment: Potency index, ratio of levofloxacin MIC to compound MIC for methicillin-resistant Staphylococcus epidermidis 14-39
Enterococcus faecium [52] = experiment: Potency index, ratio of levofloxacin MIC to compound MIC for Enterococcus faecium 14-2
Enterococcus faecium [53] = experiment: Potency index, ratio of levofloxacin MIC to compound MIC for Enterococcus faecium 14-5
Enterococcus faecium [54] = experiment: Potency index, ratio of levofloxacin MIC to compound MIC for Enterococcus faecium 14-6
Enterococcus faecalis [55] = experiment: Potency index, ratio of levofloxacin MIC to compound MIC for Enterococcus faecalis 14-1
Enterococcus faecalis [56] = experiment: Potency index, ratio of levofloxacin MIC to compound MIC for Enterococcus faecalis 14-2

CO/N=C1/CN(c2c(F)cc3c(=O)c(C(=O)O)cn4c3c2OC[C@@H]4C)CC1(C)CNC1CC1 (some centres not stated)
8 µg/mL: MIC (Pseudomonas aeruginosa [15]) | MIC [25] | MIC (Enterococcus faecium [32]) | MIC (Enterococcus faecalis [33])
32 µg/mL: MIC (Klebsiella pneumoniae [9]) | MIC (Pseudomonas aeruginosa [16]) | MIC (Pseudomonas aeruginosa [17]) | MIC (Pseudomonas aeruginosa [18])
0.64 µg/mL: MIC90 [1]
0.5 µg/mL: MIC (Streptococcus pneumoniae) | MIC (Enterococcus faecalis [34])
> 128 µg/mL: MIC (Escherichia coli [4]) | MIC (Klebsiella pneumoniae [13])
2: Ratio (Staphylococcus aureus [35]) | Ratio (Staphylococcus aureus [36]) | Ratio [37] | Ratio [38] | Ratio [39] | Ratio [40] | Ratio (Enterococcus faecium [41]) | Ratio (Enterococcus faecium [42]) | Ratio (Enterococcus faecium [43]) | Ratio (Enterococcus faecalis [44]) | Ratio (Enterococcus faecalis [45]) | Ratio (Staphylococcus aureus [46]) | Ratio (Staphylococcus aureus [47]) | Ratio [48] | Ratio [49] | Ratio [50] | Ratio [51] | Ratio (Enterococcus faecium [52]) | Ratio (Enterococcus faecium [53]) | Ratio (Enterococcus faecium [54]) | Ratio (Enterococcus faecalis [55]) | Ratio (Enterococcus faecalis [56])
64 µg/mL: MIC (Escherichia coli [5]) | MIC (Escherichia coli [6])
16 µg/mL: MIC (Klebsiella pneumoniae [7]) | MIC (Klebsiella pneumoniae [8]) | MIC (Klebsiella pneumoniae [10]) | MIC (Klebsiella pneumoniae [11]) | MIC (Pseudomonas aeruginosa [14])
2 µg/mL: MIC (Escherichia coli [2]) | MIC (Staphylococcus aureus [20]) | MIC [27] | MIC [28] | MIC [29]
0.015 µg/mL: MIC (Staphylococcus aureus [21]) | MIC (Staphylococcus aureus [22])
4 µg/mL: MIC (Escherichia coli [3]) | MIC (Staphylococcus aureus [23]) | MIC (Staphylococcus aureus [24]) | MIC [26] | MIC (Enterococcus faecium [30]) | MIC (Enterococcus faecium [31])
128 µg/mL: MIC (Klebsiella pneumoniae [12])
< 0.008 µg/mL: MIC (Staphylococcus aureus [19])

CO/N=C1/CN(c2nc3c(cc2F)c(=O)c(C(=O)O)cn3-c2nc(N)c(F)cc2F)CC1CNC1CC1 (configuration not stated)
16 µg/mL: MIC (Escherichia coli [3]) | MIC (Pseudomonas aeruginosa [14]) | MIC (Staphylococcus aureus [20]) | MIC (Staphylococcus aureus [21]) | MIC (Staphylococcus aureus [22]) | MIC (Staphylococcus aureus [24]) | MIC [29] | MIC (Enterococcus faecium [31]) | MIC (Enterococcus faecalis [33])
> 128 µg/mL: MIC (Escherichia coli [4]) | MIC (Escherichia coli [5]) | MIC (Escherichia coli [6]) | MIC (Klebsiella pneumoniae [12]) | MIC (Klebsiella pneumoniae [13])
0.25 µg/mL: MIC (Staphylococcus aureus [19])
24.3 µg/mL: MIC90 [1]
128 µg/mL: MIC (Pseudomonas aeruginosa [16]) | MIC (Pseudomonas aeruginosa [17]) | MIC [25]
4 µg/mL: MIC (Escherichia coli [2]) | MIC (Enterococcus faecalis [34])
64 µg/mL: MIC (Klebsiella pneumoniae [7]) | MIC (Klebsiella pneumoniae [8]) | MIC (Klebsiella pneumoniae [9]) | MIC (Pseudomonas aeruginosa [18]) | MIC (Staphylococcus aureus [23]) | MIC [26] | MIC [28]
32 µg/mL: MIC (Klebsiella pneumoniae [10]) | MIC (Klebsiella pneumoniae [11]) | MIC (Pseudomonas aeruginosa [15]) | MIC [27] | MIC (Streptococcus pneumoniae) | MIC (Enterococcus faecium [30]) | MIC (Enterococcus faecium [32])

— ChEMBL document CHEMBL3734675, “Synthesis, antimycobacterial and antibacterial activity of fluoroquinolone derivatives containing an 3-alkoxyimino-4-(cyclopropylanimo)methylpyrrolidine moiety” (2015)
